Source: ChEMBL document CHEMBL3797057, “Synthesis and bioevaluation of substituted chalcones, coumaranones and other flavonoids as anti-HIV agents” (Bioorg Med Chem, 2016)
Calls of active or inactive are those of the source. No cut-off for these calls is given here.

Key:
[1] = Cytotoxicity against human TZM-bl cells assessed as inhibition of cell viability at 10 uM by CytoTox Glo assay relative to control; assay type: cell-based; conditions: for cytotoxicity at 10 µM: TZM-bl cells, read-out: INH; for inhibition (INH): tzm, 10 µM
Method in brief: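 Replicate dishes of treated TZM-bl cells (50-60% confluent, compound at 10 µM in D10, triplicate) assayed with CytoTox Glo for dead and total cell numbers. Result is % difference in live-cell luminescence versus matched DMSO vehicle control.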

[2] = tested on: Human immunodeficiency virus 1; test: Antiviral activity against HIV1 BAL infected in human TZM-bl cells assessed as inhibition of viral infection; assay type: functional, organism-based; conditions: for IC50: Human immunodeficiency virus 1, BAL
Method in brief: (§1)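 TZM-bl cells seeded at 6 × 10^4 cells/ml (6000 cells/well), left overnight, then at 50-60% confluence treated in triplicate with compound in D10 or DMSO vehicle. After 5 min, HIV-1 added at 60 TCID50/0.1mL (MOI=0.01). After 24 h at 37°C/5% CO2, cells lysed for Bright Glo luciferase. Inhibition is % reduction in RLU versus virus+DMSO control, with no-virus wells as baseline.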

[3] = Cytotoxicity against human TZM-bl cells assessed as decrease in cell viability at IC50 by CytoTox Glo assay relative to control; assay type: cell-based
[4] = Cytotoxicity against human PM1 cells assessed as inhibition of cell viability at 10 uM by trypan blue dye exclusion method relative to control; assay type: cell-based; conditions: read-out: INH
Method in brief: (§2)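 PM1 cells (1.5 × 10^5/0.1 mL) kept in R20 with compound or matched DMSO vehicle over the 5-day BaL propagation assay (10 min pre-treatment, 2 h infection, wash, re-treatment). Viability monitored by trypan blue dye exclusion.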

[5] = tested on: Human immunodeficiency virus 1; test: Antiviral activity against HIV1 BAL infected in human PM1 cells assessed as inhibition of viral propagation at 5 uM preincubated with cells for 10 mins followed by viral infection measured after 2 hrs by p24 ELISA relative to control; assay type: functional; conditions: for inhibition at 5 µM: Human immunodeficiency virus 1, BAL
Method in brief: (§3)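 PM1 cells (1.5 × 10^5/0.1 mL) in R20 (RPMI 1640, 20% FBS, 10mM HEPES) given compound or matched DMSO 10 min, then infected with HIV-1 BaL at 150 TCID50/0.1 mL (MOI=0.001) for 2 h. Cells washed, resuspended in fresh R20 with compound or vehicle. Supernatants taken day 3; culture continued to day 5, supernatant assayed for HIV p24 by ELISA.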

[6] = tested on: Human immunodeficiency virus 1; test: Antiviral activity against HIV1 infected in human TZM-bl cells assessed as inhibition of viral infection at 10 uM preincubated with cells for 5 mins followed by viral infection measured after 24 hrs by Bright Glo luciferase reporter gene assay relative to control; assay type: functional; conditions: Human immunodeficiency virus 1, TZM-bl
Method in brief: (§4)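 TZM-bl cells at 50-60% confluence, in D10 medium, were pre-treated in triplicate with 10 µM compound or DMSO vehicle, for 5 min or 3 h. Virus was then added at 60 TCID50/0.1mL (MOI=0.01). After 24 h the cells were lysed for luciferase, read over 5 s/well. Result is % reduction in relative light units versus the virus+DMSO control.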

[7] = tested on: Human immunodeficiency virus 1; test: Antiviral activity against HIV1 infected in human TZM-bl cells assessed as inhibition of viral infection at 10 uM preincubated with cells for 3 hrs followed by viral infection measured after 24 hrs by Bright Glo luciferase reporter gene assay relative to control; assay type: functional; conditions: Human immunodeficiency virus 1, TZM-bl; method in brief: as §4
[8] = tested on: Human immunodeficiency virus 1; test: Antiviral activity against HIV1 BAL infected in human PM1 cells assessed as inhibition of viral propagation at 10 uM preincubated with cells for 10 mins followed by viral infection measured after 2 hrs by p24 ELISA relative to control; assay type: functional; conditions: for inhibition at 10 µM: Human immunodeficiency virus 1, BAL; method in brief: as §3
[9] = Cytotoxicity against human PM1 cells assessed as inhibition of cell viability at 5 uM by trypan blue dye exclusion method relative to control; assay type: cell-based; conditions: for cytotoxicity at 5 µM: PM1 cells, read-out: INH; method in brief: as §2
[10] = tested on: Human immunodeficiency virus 1; test: Antiviral activity against HIV1 93UG070 clinical isolate infected in human TZM-bl cells assessed as inhibition of viral infection; assay type: functional, organism-based; method in brief: as §1
[11] = tested on: Human immunodeficiency virus 1; test: Antiviral activity against HIV1 93UG067 clinical isolate infected in human TZM-bl cells assessed as inhibition of viral infection; assay type: functional, organism-based; method in brief: as §1
[12] = tested on: Human immunodeficiency virus 1; test: Antiviral activity against HIV1 92UG029 clinical isolate infected in human TZM-bl cells assessed as inhibition of viral infection; assay type: functional, organism-based; method in brief: as §1
[13] = Cytotoxicity against human TZM-bl cells assessed as decrease in cell metabolic activity up to 10 uM by MTT reduction assay; assay type: ADME, cell-based
Method in brief: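 Confluent TZM-bl cells exposed to compound up to 10 µM or matched vehicle; cell metabolic activity monitored by MTT reduction assay. Mean ± SEM, n=3.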

Q: Which cytotoxicity at 10 µM [1] does the source give for `COc1ccc(Cl)cc1-c1oc2ccccc2c(=O)c1O` here?
A: The cytotoxicity at 10 µM was 23.5%.

Q: Which results are given for `COc1ccc(Br)cc1/C=C/C(=O)c1ccc2ccccc2c1O`?
A: IC50 [2]: 20 µM; Activity [3]: 90%; cytotoxicity at 10 µM [1]: 19.9%

Q: Which cytotoxicity at 10 µM [1] does the source give for `COc1ccc(Br)cc1/C=C/C(=O)c1ccccc1O` here?
A: Its cytotoxicity at 10 µM is 62.6%.

Q: What does the source list for `CCOc1ccc(Br)cc1-c1oc2ccccc2c(=O)c1O`?
A: IC50 [2]: 10.4 µM; cytotoxicity at 10 µM [4]: 23.1%; inhibition [5]: inactive; inhibition at 10 µM [6]: 51.7%; inhibition at 10 µM [7]: 54.9%; inhibition at 10 µM [8]: 1.3%; Activity [3]: Non-toxic; cytotoxicity at 5 µM [9]: 16.5%; inhibition (INH) [1]: Not Active

Q: Which results are given for `CCOc1ccc(Cl)cc1-c1oc2ccccc2c(=O)c1O`?
A: IC50 [2]: 12.6 µM; cytotoxicity at 10 µM [4]: 25.8%; inhibition at 10 µM [7]: 54.1%; inhibition [8]: inactive; Activity [3]: 20%; cytotoxicity at 10 µM [1]: 21.9%

Q: With `COc1cc(OC)c(-c2oc3ccccc3c(=O)c2O)cc1Br` as the compound, how does the inhibition at 10 µM [6] read?
A: Its inhibition at 10 µM is 43.6%.

Q: What about the “inhibition (INH)” value [1] of the same compound?
A: The value was “Not Active”.

Q: Which cytotoxicity at 10 µM [1] does the source give for `COc1cc(Br)cc(/C=C/C(=O)c2ccccc2O)c1OC` here?
A: Its cytotoxicity at 10 µM is 72.3%.

Q: For `CCCCCCCCOc1ccc(Br)cc1/C=C/C(=O)c1c(O)cccc1OCc1ccccc1`, which inhibition at 10 µM [6] is on record?
A: Its inhibition at 10 µM is under 10%.

Q: What about the inhibition at 10 µM [7] of the same compound?
A: The inhibition at 10 µM was 27.9%.

Q: For `COc1ccc(Br)cc1/C=C/C(=O)c1c(O)cccc1OCc1ccccc1`, which inhibition [2] is on record?
A: Its inhibition is “Dose-dependent effect”.

Q: And the IC50 [2]?
A: The IC50 was 4.7 µM.

Q: And the inhibition [10]?
A: Its inhibition is “Dose-dependent effect”.

Q: And the cytotoxicity at 10 µM [4]?
A: The cytotoxicity at 10 µM was 61.7%.

Q: And the inhibition at 5 µM [5]?
A: The inhibition at 5 µM was 80%.

Q: What about the inhibition at 10 µM [6] of the same compound?
A: Its inhibition at 10 µM is 86.5%.

Q: What about the inhibition at 10 µM [7] of the same compound?
A: Its inhibition at 10 µM is 90.5%.

Q: What about the inhibition [11] of the same compound?
A: Its inhibition is “Dose-dependent effect”.

Q: What about the inhibition at 10 µM [8] of the same compound?
A: The inhibition at 10 µM was 99.9%.

Q: What about the Activity [3] of the same compound?
A: The Activity was “Non-toxic”.

Q: And the cytotoxicity at 5 µM [9]?
A: The cytotoxicity at 5 µM was 0.6%.

Q: What about the inhibition [12] of the same compound?
A: Its inhibition is “Dose-dependent effect”.

Q: And the cytotoxicity at 10 µM [1]?
A: Its cytotoxicity at 10 µM is 23.4%.

Q: And the Activity [13]?
A: Its Activity is “Non-toxic”.

Q: For `COc1cc(Br)cc(-c2oc3ccccc3c(=O)c2O)c1OC`, which IC50 [2] is on record?
A: The IC50 was 30.9 µM.

Q: And the inhibition at 10 µM [6]?
A: Its inhibition at 10 µM is 25.9%.

Q: What about the Activity [3] of the same compound?
A: Its Activity is “Non-toxic”.

Q: What about the “inhibition (INH)” value [1] of the same compound?
A: The value was “Not Active”.

Q: Which results are given for `CCOc1ccc(Cl)cc1/C=C/C(=O)c1c(O)cccc1OCc1ccccc1`?
A: cytotoxicity at 10 µM [4]: 12.3%; inhibition at 5 µM [5]: 65.8%; inhibition at 10 µM [6]: 64.8%; inhibition at 10 µM [7]: 79%; inhibition at 10 µM [8]: 95.8%; inhibition (INH) ([9]; pm1, 5 µM): Not Active; cytotoxicity at 10 µM [1]: 8.7%

Q: With `COc1ccccc1-c1cc(=O)c2ccccc2o1` as the compound, how does the cytotoxicity at 10 µM [1] read?
A: The cytotoxicity at 10 µM was 39.5%.

Q: For `COc1ccccc1-c1cc(=O)c2c(O)cccc2o1`, which IC50 [2] is on record?
A: Its IC50 is 4.4 µM.

Q: What about the inhibition at 10 µM [6] of the same compound?
A: The inhibition at 10 µM was 83.8%.

Q: And the Activity [3]?
A: The Activity was 42%.

Q: What about the cytotoxicity at 10 µM [1] of the same compound?
A: The cytotoxicity at 10 µM was 44.5%.

Q: With `CCOc1ccc(Br)cc1/C=C1\Oc2cccc(OCc3ccccc3)c2C1=O` as the compound, how does the inhibition at 10 µM [6] read?
A: The inhibition at 10 µM was 12.6%.

Q: And the cytotoxicity at 10 µM [1]?
A: Its cytotoxicity at 10 µM is 8.4%.

Q: For `CCOc1ccc(Cl)cc1/C=C1\Oc2cccc(OCc3ccccc3)c2C1=O`, which inhibition at 10 µM [6] is on record?
A: The inhibition at 10 µM was 15.7%.

Q: What about the “inhibition (INH)” value [1] of the same compound?
A: The value was “Not Active”.

Q: Which inhibition at 10 µM [6] does the source give for `COc1ccc(I)cc1/C=C/C(=O)c1ccccc1O` here?
A: Its inhibition at 10 µM is 99.7%.

Q: And the cytotoxicity at 10 µM [1]?
A: The cytotoxicity at 10 µM was 99.6%.

Q: What does the source list for `COc1ccc(Br)cc1-c1cc(=O)c2c(OCc3ccccc3)cccc2o1`?
A: IC50 [2]: 42.3 µM; inhibition at 10 µM [6]: 16.4%; Activity [3]: Non-toxic; cytotoxicity at 10 µM [1]: 6.5%
